# Assay results: ChEMBL document CHEMBL3351977, “Chemotherapy of leishmaniasis part XIII: design and synthesis of novel heteroretinoid-bisbenzylidine ketone hybrids as antileishmanial agents” (Bioorg Med Chem Lett, 2015)
# How the values were obtained:
# [1] = system: Leishmania donovani; test: Antileishmanial activity against amastigote stage of Leishmania donovani MHOM/IN/80/Dd8 infected in mouse J774.1 cells after 72 hrs by luciferase reporter gene assay; type: functional, organism-based
# Outline: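 Intracellular L. donovani amastigotes growing inside macrophages were exposed to a concentration series. IC50 was obtained by nonlinear regression of the concentration-response curve with a four-parameter Hill equation. Values are mean ± S.D. of three independent experiments. Reference drugs were sodium stibogluconate and miltefosine.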
# [2] = (§1) Selectivity index, ratio of CC50 for African green monkey Vero cells to IC50 for amastigote stage of Leishmania donovani MHOM/IN/80/Dd8; type: functional
# Outline: (§2)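 SI was calculated as CC50 on Vero cells (MTT viability) divided by IC50 on L. donovani intramacrophagic amastigotes. IC50 came from four-parameter Hill regression and CC50 from a Huber–Koella template. Both are means of three independent experiments.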
# [3] = (§3) Cytotoxicity against African green monkey Vero cells assessed as cell viability after 72 hrs by MTT assay; type: cell-based; conditions: chlorocebus sabaeus, Vero cells
# Outline: (§4)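 Vero cells were used, with viability read by MTT assay and podophyllotoxin as the reference cytotoxic drug. CC50 (50% maximum cytotoxic concentration) was estimated with a preformed template following Huber and Koella. Values are mean ± S.D. of three independent experiments.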
# [4] = system: Vero; test: as §3; type: cell-based; conditions: chlorocebus sabaeus, vero, 72 h; outline: as §4
# [5] = system: Leishmania donovani; test: Ratio of Miltefosine IC50 to compound IC50 for amastigote stage of Leishmania donovani MHOM/IN/80/Dd8 infected in mouse J774.1 cells; type: functional
# [6] = system: Leishmania donovani; test: Ratio of Sodium stibogluconate IC50 to compound IC50 for amastigote stage of Leishmania donovani MHOM/IN/80/Dd8 infected in mouse J774.1 cells; type: functional
# [7] = system: Vero; test: as §1; type: functional; outline: as §2
# [8] = Leishmania donovani, MHOM/IN/80/Dd8, J774.1, 72 h
Compound,"IC50 [1, 8] [µM]",Ratio CC50/IC50 [2],CC50 at 72 h [3] [µM],other results
COc1ccc(/C=C2\CN(C(=O)c3cc(/C=C/C4C(C)=CCCC4(C)C)on3)C/C(=C\c3ccc(OC)c(OC)c3)C2=O)cc1OC (stereo unspecified),3.75,12.2,45.8,–
SODIUM ANTIMONY GLUCONATE [listing 1 of 2 here],–,–,–,IC50 ([1]; j774.1): 53.1 µM; CC50 [4]: > 400 µM
CC1=CCCC(C)(C)C1/C=C/c1cc(C(=O)N2C/C(=C\c3ccc(Cl)cc3)C(=O)/C(=C/c3ccc(Cl)cc3)C2)no1 (stereo unspecified),> 40,–,–,–
COc1ccc(/C=C2\CN(C(=O)c3cc(/C=C/C4C(C)=CCCC4(C)C)on3)C/C(=C\c3ccc(OC)cc3)C2=O)cc1 (stereo unspecified),> 40,–,–,–
CCCCCCCCCCCCCCCCOP(=O)([O-])OCC[N+](C)(C)C [MILTEFOSINE],8.1,6.52,–,–
COc1ccccc1/C=C1\CN(C(=O)c2cc(/C=C/C3C(C)=CCCC3(C)C)on2)C/C(=C\c2ccccc2OC)C1=O (stereo unspecified),> 20,–,–,–
CC1=CCCC(C)(C)C1/C=C/c1cc(C(=O)N2C/C(=C\c3ccc(OCc4ccccc4)cc3)C(=O)/C(=C/c3ccc(OCc4ccccc4)cc3)C2)no1 (stereo unspecified),> 40,–,–,–
COc1cc(/C=C2\CN(C(=O)c3cc(/C=C/C4C(C)=CCCC4(C)C)on3)C/C(=C\c3ccc(OCc4ccccc4)c(OC)c3)C2=O)ccc1OCc1ccccc1 (stereo unspecified),5.02,>79.68,> 400,Ratio IC50 [5]: 1.6; Ratio IC50 [6]: 10
SODIUM ANTIMONY GLUCONATE [listing 2 of 2 here],–,–,–,Ratio CC50/IC50 [7]: > 7.53

# The next lines start with results.
"IC50 [1, 8] [µM]",Compound,Ratio CC50/IC50 [2],CC50 at 72 h [3] [µM],other results
1.83,COc1cc(/C=C2\CN(C(=O)c3cc(/C=C/C4C(C)=CCCC4(C)C)on3)C/C(=C\c3ccc(O)c(OC)c3)C2=O)ccc1O (stereo unspecified),12.81,23.4,–
6.1,CCOc1cc(/C=C2\CN(C(=O)c3cc(/C=C/C4C(C)=CCCC4(C)C)on3)C/C(=C\c3ccc(O)c(OCC)c3)C2=O)ccc1O (stereo unspecified),4.53,27.7,–
4.7,COc1cc(/C=C2\CN(C(=O)c3cc(/C=C/C4C(C)=CCCC4(C)C)on3)C/C(=C\c3cc(OC)c(OC)c(OC)c3)C2=O)cc(OC)c1OC (stereo unspecified),5.38,25.3,–
